Data set [1] concerns the target T1, CYP1A1 (Homo sapiens, UniProt P04798).
T1 sequence (P04798 1-512): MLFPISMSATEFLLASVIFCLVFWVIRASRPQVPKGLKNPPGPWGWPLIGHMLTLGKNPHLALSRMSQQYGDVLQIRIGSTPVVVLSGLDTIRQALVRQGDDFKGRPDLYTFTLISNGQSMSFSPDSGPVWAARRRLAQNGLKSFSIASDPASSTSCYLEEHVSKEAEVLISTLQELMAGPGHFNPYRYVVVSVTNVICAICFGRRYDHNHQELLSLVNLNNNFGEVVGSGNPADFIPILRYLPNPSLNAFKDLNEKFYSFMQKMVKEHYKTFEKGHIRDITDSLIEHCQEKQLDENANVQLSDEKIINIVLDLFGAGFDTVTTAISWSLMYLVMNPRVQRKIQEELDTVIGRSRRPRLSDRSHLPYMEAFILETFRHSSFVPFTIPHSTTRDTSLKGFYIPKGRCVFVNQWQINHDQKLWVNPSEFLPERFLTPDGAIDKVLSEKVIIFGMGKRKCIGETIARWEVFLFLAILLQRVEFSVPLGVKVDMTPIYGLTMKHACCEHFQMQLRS
The experiment in a line: CYP1A1 inhibition in yeast microsomes. In kind it is biochemical. In a few lines: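 Human CYP1A1 expressed in yeast microsomes (Sacchrosomes). […] IC50 from a four-parameter variable-slope sigmoidal (Hill) fit of uninhibited fraction against inhibitor concentration.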

The target of data set [2] is T2, CYP1A2 (Homo sapiens, UniProt P05177).
T2 sequence (P05177 1-516): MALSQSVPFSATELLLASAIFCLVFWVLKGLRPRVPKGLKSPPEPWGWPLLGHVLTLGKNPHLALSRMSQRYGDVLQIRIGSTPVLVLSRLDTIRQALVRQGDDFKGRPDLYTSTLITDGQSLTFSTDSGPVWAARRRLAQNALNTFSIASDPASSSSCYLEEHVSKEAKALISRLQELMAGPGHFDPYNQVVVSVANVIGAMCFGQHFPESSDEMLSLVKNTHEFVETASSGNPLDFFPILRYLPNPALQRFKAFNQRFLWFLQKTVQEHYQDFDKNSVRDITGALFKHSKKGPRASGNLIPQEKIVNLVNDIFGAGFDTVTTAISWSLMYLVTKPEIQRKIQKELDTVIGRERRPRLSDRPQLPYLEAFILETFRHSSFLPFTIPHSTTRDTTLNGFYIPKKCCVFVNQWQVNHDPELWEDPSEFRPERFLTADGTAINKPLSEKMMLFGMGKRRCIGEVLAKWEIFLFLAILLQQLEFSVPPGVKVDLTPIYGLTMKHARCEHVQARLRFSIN
The experiment in a line: CYP1A2 inhibition in Sacchrosomes. It counts as biochemical. In a few lines:
(§1)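 Kinetic microplate assay, 15 min reaction, using recombinant human P450s expressed in S. cerevisiae microsomes. Run in 100 mM potassium phosphate pH 7.4 with an NADPH-regenerating system (final: 0.04 units G6PDH, 1.3 mM NADP+, 3.3 mM glucose-6-phosphate, 3.3 mM MgCl2, 50 μM sodium citrate). Reaction started with substrate plus NADPH system. Test compound serially diluted from 20 μM final (CYP2E1: from 10 μM), 0.5% DMSO final. IC50 from Hill fit.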

For data set [3], the target named is T3, CYP1B1 (Homo sapiens, UniProt Q16678).
T3 sequence (Q16678 1-543): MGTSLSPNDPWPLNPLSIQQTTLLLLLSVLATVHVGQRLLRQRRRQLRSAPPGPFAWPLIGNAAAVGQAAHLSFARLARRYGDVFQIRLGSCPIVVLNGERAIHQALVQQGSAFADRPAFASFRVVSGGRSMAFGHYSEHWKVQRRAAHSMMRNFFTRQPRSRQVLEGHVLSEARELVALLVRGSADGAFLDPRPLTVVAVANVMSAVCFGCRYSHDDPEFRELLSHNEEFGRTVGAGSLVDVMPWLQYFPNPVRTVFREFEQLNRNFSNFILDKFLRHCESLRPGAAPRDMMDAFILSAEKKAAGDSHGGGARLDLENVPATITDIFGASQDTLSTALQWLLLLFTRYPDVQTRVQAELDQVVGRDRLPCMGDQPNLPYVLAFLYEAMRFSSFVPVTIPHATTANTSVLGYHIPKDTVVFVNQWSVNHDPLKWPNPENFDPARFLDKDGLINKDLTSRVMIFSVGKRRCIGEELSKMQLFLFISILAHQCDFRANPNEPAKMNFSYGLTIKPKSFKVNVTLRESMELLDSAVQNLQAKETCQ
The experiment in a line: CYP1B1 inhibition in Sacchrosomes. In kind it is biochemical. In a few lines:
as §1

The test system of data set [4] is CYP2A6, CYP2B6, CYP2C8, CYP2C9, CYP2C18, CYP2C19, CYP2D6, CYP2E1, CYP3A4. The experiment in a line: CYP2 and CYP3 subfamily panel inhibition in Sacchrosomes. The settings on record: human, pH 7.4. In kind it is biochemical. In a few lines: as §1
Data set [5] concerns the target T1, CYP1A1. Nature of the data set: CYP1A1 inhibition in live HEK293 cells overexpressing CYP1A1. It counts as cell-based. The settings on record: for selectivity for CYP1A1 over CYP1B1: ratio of live cell IC50 values CYP1B1/CYP1A1; for inhibition at 10 µM: human, live HEK293 cells overexpressing CYP1A1, % inhibition of CYP1A1 at 10 μM (Mean ± SD) HEK293 cells, HEK293 cells overexpressing CYP1A1.

The target of data set [6] is T2, CYP1A2. The experiment in a line: CYP1A2 inhibition in live human HEK293 cells. In kind it is cell-based. In a few lines:
(§2)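 Live recombinant HEK293 cells, each expressing a single human CYP isoform. IC50 from a four-parameter variable-slope sigmoidal (Hill) fit of uninhibited fraction against inhibitor concentration.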

Data set [7] addresses T3, CYP1B1. Nature of the data set: CYP1B1 inhibition in live human HEK293 cells. In kind it is cell-based. In a few lines:
as §2

The target in another data set is CYP2D6 (Homo sapiens, UniProt P10635). The experiment in a line: CYP2D6 inhibition in live human HEK293 cells. It counts as cell-based. In a few lines:
as §2

Another data set addresses CYP3A4 (Homo sapiens, UniProt P08684). The experiment in a line: CYP3A4 inhibition in live human HEK293 cells. In kind it is cell-based. In a few lines:
as §2

Data set [8] deals with CYP1A1-overexpressing HEK293 cells. Nature of the data set: Protection of CYP1A1-overexpressing HEK293 cells from B[a]P toxicity. In kind it is cell-based, human. The settings on record: compound at 3× IC50 concentration. In a few lines:
(§3)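 CYP1A1-expressing adherent HEK293 cells exposed to B[a]P at 0.05–100 μM, alone or with test compound. Viability read by MTT and checked by sulforhodamine B. EC50 (B[a]P concentration for 50% viability loss) taken from a dose–response curve of viability versus log B[a]P concentration, averaged over three independent experiments.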

Another data set relates to A549 cells. Nature of the data set: FACS cell cycle analysis of A549 lung cancer cells treated with B[a]P. It counts as cell-based, human. The conditions noted are these: A549 (p53+); 4l at 3× IC50 before 15 μM B[a]P. In a few lines: (§4)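 CYP1A1 expression in the cells confirmed by western blot. Cells preincubated 20 h with test compound, exposed to 15 μM B[a]P for 3 h, then released into fresh medium for 57 h. Cells trypsinised, PBS-washed and fixed 1 h in 70% ethanol at −20 °C. Treated with RNase (0.5 mg/mL) and stained with propidium iodide (50 μg/mL) for 1 h at 4 °C in the dark. Single cells gated; about 10 000 events collected; % G0/G1, S and G2/M reported.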

A further data set has as its system Calu-1 cells. Nature of the data set: FACS cell cycle analysis of Calu-1 lung cancer cells treated with B[a]P. The settings on record: Calu-1 (p53-null); 4l at 3× IC50 before 15 μM B[a]P. In kind it is cell-based, human. In a few lines:
as §4

The subject of a further data set is normal HEK293 cells. The experiment in a line: B[a]P toxicity in normal HEK293 cells. In kind it is cell-based. The conditions noted are these: Homo sapiens, HEK293, read-out: EC50 of B[a]P in normal HEK293 cells. In a few lines:
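Adherent HEK293 cells exposed to a concentration series of B[a]P; viability read by MTT assay. EC50 is the B[a]P concentration giving 50% loss of viability, taken from a dose–response curve of viability versus log B[a]P concentration.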

Data set [9] is described as follows: Protection of CYP1A1-overexpressing HEK293 cells from B[a]P toxicity. The settings on record: human, CYP1A1-overexpressing HEK293 cells. In kind it is cell-based, human. In a few lines: as §3

The structures appear in SMILES notation. “Also recorded” adds a separate entry of the source. Where only a bound is given, the exact number is not on record here.

Chain of CYP2D6 (P10635 whole entry): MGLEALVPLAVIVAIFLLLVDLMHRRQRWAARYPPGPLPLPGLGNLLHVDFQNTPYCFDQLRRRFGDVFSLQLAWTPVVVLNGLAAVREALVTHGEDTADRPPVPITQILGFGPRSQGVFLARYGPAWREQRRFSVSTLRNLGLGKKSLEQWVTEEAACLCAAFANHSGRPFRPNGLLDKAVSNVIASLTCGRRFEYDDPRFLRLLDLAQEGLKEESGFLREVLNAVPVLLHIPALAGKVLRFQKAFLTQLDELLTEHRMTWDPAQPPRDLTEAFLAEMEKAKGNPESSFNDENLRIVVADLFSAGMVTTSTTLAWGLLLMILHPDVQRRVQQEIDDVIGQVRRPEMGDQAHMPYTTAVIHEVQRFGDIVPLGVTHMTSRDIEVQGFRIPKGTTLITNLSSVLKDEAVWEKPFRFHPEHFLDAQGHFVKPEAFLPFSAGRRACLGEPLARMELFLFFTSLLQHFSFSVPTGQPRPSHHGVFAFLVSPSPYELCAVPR
Chain of CYP3A4 (P08684 whole entry): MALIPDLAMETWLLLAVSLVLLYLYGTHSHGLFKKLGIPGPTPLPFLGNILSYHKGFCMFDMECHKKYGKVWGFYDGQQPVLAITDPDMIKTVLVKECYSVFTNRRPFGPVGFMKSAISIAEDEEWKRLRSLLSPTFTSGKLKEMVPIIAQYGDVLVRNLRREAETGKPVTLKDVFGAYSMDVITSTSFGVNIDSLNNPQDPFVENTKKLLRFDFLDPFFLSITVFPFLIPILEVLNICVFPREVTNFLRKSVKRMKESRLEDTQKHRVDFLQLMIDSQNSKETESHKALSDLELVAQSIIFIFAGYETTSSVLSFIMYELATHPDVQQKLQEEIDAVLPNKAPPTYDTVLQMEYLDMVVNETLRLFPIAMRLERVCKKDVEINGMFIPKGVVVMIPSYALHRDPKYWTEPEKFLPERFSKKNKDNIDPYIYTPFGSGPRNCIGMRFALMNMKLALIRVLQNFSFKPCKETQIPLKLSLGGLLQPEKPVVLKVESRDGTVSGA

As to `COc1c(C(=O)C=Cc2ccsc2)c(O)c(OC)c2occc12` [3r, 1-(6-Hydroxy-4,7-dimethoxybenzofuran-5-yl)-3-(thiophen-3-yl)prop-2-en-1-one], the half-inhibitory concentration (IC50) – broadly, the concentration that gives 50% inhibition – against CYP1A1 [1] was determined as 280 ± 30 nM; against CYP1A2 [2], 4200 ± 800 nM; against CYP1B1 [3], 780 ± 40 nM. The IC50 at 15 min in data set [4] was greater than 20000 nM.
In the case of `COc1c2c(c(OC)c3occc13)OC(c1cccnc1)CC2=O` (stereo not drawn) [4e, 4,9-Dimethoxy-7-(pyridin-3-yl)-6,7-dihydro-5H-furo[3,2-g]chromen-5-one], the IC50 against CYP1A1 [5] is 450 ± 60 nM; against CYP1A2 [6], greater than 10000 nM; against CYP1B1 [7], 4160 ± 250 nM; on CYP2D6, greater than 10000 nM; against CYP3A4 it was greater than 10000 nM. The “selectivity for CYP1A1 over CYP1B1” value on CYP1A1 [5] came out at 9.2 fold.
Turning to `COc1c(C(=O)C=Cc2cccnc2)c(O)c(OC)c2occc12` [3g, 1-(6-Hydroxy-4,7-dimethoxybenzofuran-5-yl)-3-(pyridin-3-yl)prop-2-en-1-one], the IC50 is 340 ± 30 nM against CYP1A1 [1]; 470 nM at CYP1A1 [5]; 170 ± 20 nM on CYP1A2 [2]; 660 ± 40 nM on CYP1B1 [3]; 270 nM at CYP1B1 [7]. In addition, the inhibition (as a rule, the drop in the measured response relative to a control, in per cent) at 10 µM turned out to be 97% against CYP1A1 [1] (human, % inhibition of CYP1A1 at 10 μM (Mean ± SD) Sacchrosomes, 10 μM, Sacchrosomes) and 99% at CYP1A1 [5]. The compound also registered an IC50 at 15 min in data set [4] greater than 20000 nM. Further, the “protection from CYP1A1-mediated B[a]P toxicity” value in [8] is recorded as “completely protected”.
Turning to `COc1c2c(c(OC)c3occc13)OC(c1ccc(F)c(Br)c1)CC2=O` (stereo not drawn) [4l, 7-(3-Bromo-4-fluorophenyl)-4,9-dimethoxy-6,7-dihydro-5H-furo[3,2-g]chromen-5-one], the IC50 at CYP1A1 [5] is 140 ± 40 nM; on CYP1A2 [6], greater than 10000 nM; against CYP1B1 [7], 23800 ± 1200 nM; against CYP2D6 it was greater than 10000 nM; on CYP3A4, greater than 10000 nM. For the same compound, at CYP1A1 [5], the “selectivity for CYP1A1 over CYP1B1” value was 170 fold. Besides, the “protection from CYP1A1-mediated B[a]P toxicity” value in data set [8] was “completely protected”. For the same compound, the “effect on B[a]P-mediated S-phase block” value with A549 cells and in the data set on Calu-1 cells was “restored into the cell cycle; also recorded: preponderantly released from the block; also recorded: prevented manifestation of B[a]P-mediated S-phase block” throughout.
For `c1ccc2c(c1)cc1ccc3cccc4ccc2c1c34` [B[a]P, benzo[a]pyrene, reference compound], the EC50 (commonly the midpoint of the concentration-response curve) in the data set with normal HEK293 cells turned out to be 14000 nM; in data set [9] it was 1400 nM.
As to `COc1c2c(c(OC)c3occc13)OC(c1ccccc1)CC2=O` (stereo not drawn) [4a, 4,9-Dimethoxy-7-phenyl-6,7-dihydro-5H-furo[3,2-g]chromen-5-one], the IC50 was 1840 ± 140 nM on CYP1A1 [5]; greater than 10000 nM at CYP1A2 [6]; 566 ± 80 nM against CYP1B1 [7]; greater than 10000 nM against CYP2D6; greater than 10000 nM against CYP3A4. The same compound yielded an inhibition at 10 µM against CYP1A1 [5] of 87%.

These data come from paper PMC6645225 (ACS Omega, 2018).
